Measurements from PMC10842602 (Bioorganic & medicinal chemistry, 2023).
Changes are numbered by the printed parent chain.

What was measured:
WT human SLACK [1] = molecular target: T1, WT human SLACK (Homo sapiens, UniProt Q5JUK3); test: Tl+ flux assay in HEK-293 cells stably expressing WT human SLACK; type: cell-based; settings: CRC; IC50 for compounds of mode Inh (also cells printed Inactive)
T1 sequence (Q5JUK3 1-1235 isoform Q5JUK3-3): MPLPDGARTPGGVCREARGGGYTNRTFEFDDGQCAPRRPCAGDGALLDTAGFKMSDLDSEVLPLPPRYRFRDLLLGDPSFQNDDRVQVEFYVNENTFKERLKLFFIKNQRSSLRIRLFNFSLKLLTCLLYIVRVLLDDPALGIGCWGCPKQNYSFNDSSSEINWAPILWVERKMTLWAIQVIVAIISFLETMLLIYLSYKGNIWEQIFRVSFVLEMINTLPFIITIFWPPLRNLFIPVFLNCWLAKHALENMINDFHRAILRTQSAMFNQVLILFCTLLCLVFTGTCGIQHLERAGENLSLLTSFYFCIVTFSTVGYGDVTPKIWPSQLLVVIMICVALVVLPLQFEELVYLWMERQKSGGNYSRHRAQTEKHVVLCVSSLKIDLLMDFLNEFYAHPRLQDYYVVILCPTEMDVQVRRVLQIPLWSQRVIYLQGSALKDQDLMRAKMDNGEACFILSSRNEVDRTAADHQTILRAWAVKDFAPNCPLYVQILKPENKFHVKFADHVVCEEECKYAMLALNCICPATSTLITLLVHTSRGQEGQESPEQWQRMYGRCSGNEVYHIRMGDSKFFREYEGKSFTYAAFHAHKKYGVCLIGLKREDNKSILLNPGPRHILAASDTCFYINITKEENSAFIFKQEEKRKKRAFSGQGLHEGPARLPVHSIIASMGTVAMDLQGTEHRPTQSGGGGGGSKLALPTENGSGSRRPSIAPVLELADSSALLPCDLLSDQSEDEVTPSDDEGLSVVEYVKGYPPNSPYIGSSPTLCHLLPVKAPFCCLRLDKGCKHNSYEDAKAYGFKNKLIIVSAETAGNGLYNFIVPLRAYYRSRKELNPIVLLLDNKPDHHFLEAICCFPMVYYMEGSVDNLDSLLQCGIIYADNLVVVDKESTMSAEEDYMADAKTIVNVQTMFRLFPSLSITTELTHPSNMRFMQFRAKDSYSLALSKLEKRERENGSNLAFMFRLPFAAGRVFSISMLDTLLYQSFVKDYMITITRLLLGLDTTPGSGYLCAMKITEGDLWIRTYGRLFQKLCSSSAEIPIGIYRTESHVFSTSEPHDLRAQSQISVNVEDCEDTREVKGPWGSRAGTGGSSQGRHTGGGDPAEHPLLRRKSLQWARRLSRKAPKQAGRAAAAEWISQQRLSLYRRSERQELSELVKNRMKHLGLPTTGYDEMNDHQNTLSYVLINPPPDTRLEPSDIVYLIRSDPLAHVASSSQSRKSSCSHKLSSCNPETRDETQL
How it was run: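 Stably transfected HEK-293 cells expressing wild-type human SLACK; thallium flux read-out. IC50 or EC50 taken from concentration-response curves, and each compound classed as inhibitor, activator or not active. Efficacy is the response amplitude at 30 μM test compound, as a percentage of the maximum response to a reference SLACK inhibitor (for inhibitors) or loxapine (for activators).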

Maxi-K (Slo1 α1/β3) = Maxi-K (Slo1 α1/β3) (Homo sapiens, UniProt Q12791); test: Tl+ flux assay in HEK-293 cells expressing Maxi-K; type: cell-based; settings: CRC
Chain of Maxi-K (Slo1 α1/β3) (Q12791 whole entry, species assumed): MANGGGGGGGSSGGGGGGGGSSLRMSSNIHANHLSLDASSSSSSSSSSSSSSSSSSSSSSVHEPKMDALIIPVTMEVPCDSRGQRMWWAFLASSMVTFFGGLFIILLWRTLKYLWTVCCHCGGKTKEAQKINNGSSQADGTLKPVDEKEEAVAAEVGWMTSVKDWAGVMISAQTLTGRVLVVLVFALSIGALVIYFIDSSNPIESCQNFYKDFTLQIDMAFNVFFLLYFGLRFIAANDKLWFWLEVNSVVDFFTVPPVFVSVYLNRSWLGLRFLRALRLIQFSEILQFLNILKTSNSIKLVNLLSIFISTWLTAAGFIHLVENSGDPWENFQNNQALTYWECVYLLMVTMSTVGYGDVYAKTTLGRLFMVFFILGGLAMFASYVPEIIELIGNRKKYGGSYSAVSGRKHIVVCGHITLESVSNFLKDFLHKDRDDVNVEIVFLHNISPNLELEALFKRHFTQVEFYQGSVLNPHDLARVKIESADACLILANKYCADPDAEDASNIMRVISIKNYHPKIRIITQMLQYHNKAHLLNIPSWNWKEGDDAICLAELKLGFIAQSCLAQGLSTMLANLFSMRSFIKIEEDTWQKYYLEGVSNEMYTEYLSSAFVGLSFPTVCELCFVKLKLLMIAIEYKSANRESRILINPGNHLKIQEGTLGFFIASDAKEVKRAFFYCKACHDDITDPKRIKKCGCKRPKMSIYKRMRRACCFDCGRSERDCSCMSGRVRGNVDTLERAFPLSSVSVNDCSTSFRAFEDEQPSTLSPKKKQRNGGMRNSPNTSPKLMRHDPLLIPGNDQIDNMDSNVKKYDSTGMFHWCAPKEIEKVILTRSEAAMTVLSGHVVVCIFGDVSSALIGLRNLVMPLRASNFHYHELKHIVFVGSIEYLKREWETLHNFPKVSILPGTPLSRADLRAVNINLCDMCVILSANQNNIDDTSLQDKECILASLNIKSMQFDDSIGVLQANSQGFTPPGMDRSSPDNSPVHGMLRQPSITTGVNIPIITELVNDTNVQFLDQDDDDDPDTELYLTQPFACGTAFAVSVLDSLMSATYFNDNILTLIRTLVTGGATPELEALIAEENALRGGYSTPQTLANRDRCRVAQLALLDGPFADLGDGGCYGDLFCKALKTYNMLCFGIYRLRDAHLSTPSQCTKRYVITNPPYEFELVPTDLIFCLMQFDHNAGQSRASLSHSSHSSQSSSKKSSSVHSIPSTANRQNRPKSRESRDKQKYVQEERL
Chain of Maxi-K (Slo1 α1/β3) (Q9NPA1 whole entry partner, species assumed): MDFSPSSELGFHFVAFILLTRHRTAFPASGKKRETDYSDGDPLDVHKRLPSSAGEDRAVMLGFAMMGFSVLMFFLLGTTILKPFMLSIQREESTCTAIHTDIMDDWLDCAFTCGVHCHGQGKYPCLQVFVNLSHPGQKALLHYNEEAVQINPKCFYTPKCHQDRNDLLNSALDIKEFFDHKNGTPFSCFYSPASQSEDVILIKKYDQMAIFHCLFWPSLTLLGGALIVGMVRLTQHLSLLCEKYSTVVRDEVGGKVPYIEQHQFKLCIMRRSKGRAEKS

human A934T SLACK = molecular target: T2, human A934T SLACK (Homo sapiens, UniProt Q5JUK3, A915T); test: Tl+ flux assay in HEK-293 cells expressing A934T SLACK; type: cell-based; settings: CRC
T2 sequence (Q5JUK3 1-1235 isoform Q5JUK3-3 A934T): T1 sequence (Q5JUK3 1-1235 isoform Q5JUK3-3) with A934T

WT human SLACK [2] = molecular target: T1, WT human SLACK; test: Whole-cell voltage-clamp electrophysiology, automated patch clamp; type: cell-based; settings: CRC, CHO cells expressing WT SLACK
How it was run: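 CHO cells stably expressing wild-type human SLACK. Currents recorded in whole-cell voltage-clamp mode on an automated patch clamp platform. IC50 derived from concentration-response data for a selected subset of analogs.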

[3] = Metabolic stability in mouse liver microsomes; type: in vitro ADME; settings: multiple time points
hERG = hERG (Homo sapiens, UniProt Q12809); test: Tl+ flux assay in HEK-293 stably expressing hERG; type: cell-based; settings: 10 μM concentration
Chain of hERG (Q12809 whole entry): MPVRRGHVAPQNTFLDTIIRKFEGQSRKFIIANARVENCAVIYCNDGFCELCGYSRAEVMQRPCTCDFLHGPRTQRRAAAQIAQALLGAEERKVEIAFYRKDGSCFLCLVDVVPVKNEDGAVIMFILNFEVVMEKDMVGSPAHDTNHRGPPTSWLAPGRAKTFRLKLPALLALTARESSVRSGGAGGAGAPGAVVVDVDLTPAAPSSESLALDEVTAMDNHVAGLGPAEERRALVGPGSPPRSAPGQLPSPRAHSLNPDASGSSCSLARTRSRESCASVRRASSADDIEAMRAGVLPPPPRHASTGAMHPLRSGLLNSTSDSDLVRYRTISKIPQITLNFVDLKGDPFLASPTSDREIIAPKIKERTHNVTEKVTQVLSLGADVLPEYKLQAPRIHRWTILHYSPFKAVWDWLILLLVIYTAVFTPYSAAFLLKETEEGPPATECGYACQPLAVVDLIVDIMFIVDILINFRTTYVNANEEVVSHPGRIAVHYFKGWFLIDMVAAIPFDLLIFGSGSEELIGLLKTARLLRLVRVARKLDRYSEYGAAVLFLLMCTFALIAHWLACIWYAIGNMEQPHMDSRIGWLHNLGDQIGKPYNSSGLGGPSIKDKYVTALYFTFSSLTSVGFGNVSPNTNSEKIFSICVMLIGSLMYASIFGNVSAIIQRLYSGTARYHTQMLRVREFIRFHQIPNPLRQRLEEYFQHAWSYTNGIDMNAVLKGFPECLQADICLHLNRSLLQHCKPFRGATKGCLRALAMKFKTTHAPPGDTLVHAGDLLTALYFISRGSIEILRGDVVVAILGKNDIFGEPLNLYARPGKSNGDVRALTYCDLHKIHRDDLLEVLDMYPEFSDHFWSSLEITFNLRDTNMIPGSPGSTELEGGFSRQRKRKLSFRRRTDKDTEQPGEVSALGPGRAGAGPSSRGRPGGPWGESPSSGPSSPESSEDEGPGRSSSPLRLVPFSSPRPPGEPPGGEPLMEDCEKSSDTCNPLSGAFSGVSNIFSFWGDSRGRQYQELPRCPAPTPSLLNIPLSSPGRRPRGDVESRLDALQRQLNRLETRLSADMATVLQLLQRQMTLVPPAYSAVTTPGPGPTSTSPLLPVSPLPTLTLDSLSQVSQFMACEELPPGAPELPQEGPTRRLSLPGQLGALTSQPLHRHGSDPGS

GABAA Cl– channels = settings: binding displacement assay; cited from earlier work
[4] = system: neurons from Kcnt1^L/L mice; settings: brain slices, 10 μM; cited from earlier work

SMILES | IC50 / EC50 (WT human SLACK [1]) [µM] | Maxi-K (Slo1 α1/β3) IC50 (Maxi-K (Slo1 α1/β3)) | IC50 (whole-cell EP) (WT human SLACK [2]) | other results
CCOc1ccccc1S(=O)(=O)N1CC(c2nc(-c3ccc(F)cc3)no2)C1 [Compound 43, 5-(1-((2-Ethoxyphenyl)sulfonyl)azetidin-3-yl)-3-(4-fluorophenyl)-1,2,4-oxadiazole] | 3.2 | inactive | – | –
CCOc1ccccc1S(=O)(=O)N1CC(c2nc(-c3ccc(F)s3)no2)C1 [Compound 60, 5-(1-((2-Ethoxyphenyl)sulfonyl)azetidin-3-yl)-3-(5-fluorothiophen-2-yl)-1,2,4-oxadiazole] | 4.8 | inactive | submicromolar potency | A934T IC50 (human A934T SLACK): submicromolar potency
CCOc1ccccc1S(=O)(=O)N1CC(c2nc(-c3ccsc3)no2)C1 [Compound 5, 5-(1-((2-Ethoxyphenyl)sulfonyl)azetidin-3-yl)-3-(thiophen-3-yl)-1,2,4-oxadiazole] | 2.1 | inactive | submicromolar potency | –
O=S(=O)(c1ccccc1OCC(F)(F)F)N1CC(c2nc(-c3ccc(F)cc3)no2)C1 [Compound 113, 3-(4-Fluorophenyl)-5-(1-((2-(2,2,2-trifluoroethoxy)phenyl)sulfonyl)azetidin-3-yl)-1,2,4-oxadiazole] | 8.8 | inactive | – | –
CCOc1ccccc1S(=O)(=O)N1CC(c2nc(-c3ccc(F)cc3Cl)no2)C1 [Compound 58, 3-(2-Chloro-4-fluorophenyl)-5-(1-((2-ethoxyphenyl)sulfonyl)azetidin-3-yl)-1,2,4-oxadiazole] | 2.1 | inactive | submicromolar potency | –
CC(C)Oc1ccccc1S(=O)(=O)N1CC(c2nc(-c3ccsc3)no2)C1 [Compound 27, 5-(1-((2-Isopropoxyphenyl)sulfonyl)azetidin-3-yl)-3-(thiophen-3-yl)-1,2,4-oxadiazole] | 3.7 | inactive | – | –
O=S(=O)(c1cccc2cccnc12)N1CC(c2nc(-c3ccc(F)cc3)no2)C1 [Compound 121, 3-(4-Fluorophenyl)-5-(1-(quinolin-8-ylsulfonyl)azetidin-3-yl)-1,2,4-oxadiazole] | 7.4 | inactive | – | predicted hepatic clearance (CLHEP) [3]: 75 mL/min/kg
O=S(=O)(c1cccc2c1OCCC2)N1CC(c2nc(-c3ccc(F)cc3)no2)C1 [Compound 119, 5-(1-(chroman-8-ylsulfonyl)azetidin-3-yl)-3-(4-fluorophenyl)-1,2,4-oxadiazole] | 8.7 | inactive | – | –
CCOc1ccccc1S(=O)(=O)N1CCC(c2nc(-c3ccc(F)cc3)no2)CC1 [Compound 76] | 4.9 | inactive | – | –
[2H]C([2H])([2H])C([2H])([2H])Oc1ccccc1S(=O)(=O)N1CC(c2nc(-c3ccc(F)cc3)no2)C1 [Compound 109, 5-(1-((2-(Ethoxy-d5)phenyl)sulfonyl)azetidin-3-yl)-3-(4-fluorophenyl)-1,2,4-oxadiazole] | 5.4 | inactive | – | –
Cc1ccc2cccc(S(=O)(=O)N3CC(c4nc(-c5ccc(F)cc5)no4)C3)c2n1 [Compound 122, 3-(4-Fluorophenyl)-5-(1-((2-methylquinolin-8-yl)sulfonyl)azetidin-3-yl)-1,2,4-oxadiazole] | 1.1 | inactive | submicromolar potency | A934T IC50 (human A934T SLACK): submicromolar potency; hERG activity (hERG): inactive
C[C@H](NC(=O)c1cc(C(F)(F)F)nn1C)c1nc(-c2ccnc(C(F)(F)F)c2)no1 [Compound 3] | – | – | – | displacement at GABAA Cl– channels (GABAA Cl– channels): 74%; firing in neurons [4]: significant reduction in the firing
